Test results published in ChEMBL document CHEMBL3877306, “Triazole Ureas Act as Diacylglycerol Lipase Inhibitors and Prevent Fasting-Induced Refeeding” (J Med Chem, 2017).
pIC50: −log10 of the molar value. Activity calls are given as the source filed them. No cut-off for these calls is given here.

What was measured:
[1] = molecular target: T1, Diacylglycerol lipase-alpha (Homo sapiens, UniProt Q9Y4D2); assay: Inhibition of HT-01 probe binding to recombinant human DAGLalpha expressed in HEK293T cell membrane proteomes preincubated for 30 mins followed by HT-01 probe addition measured after 30 mins by gel-based competitive activity based protein profiling assay; format: cell membranes, HEK-293T
T1 sequence (Q9Y4D2 whole entry): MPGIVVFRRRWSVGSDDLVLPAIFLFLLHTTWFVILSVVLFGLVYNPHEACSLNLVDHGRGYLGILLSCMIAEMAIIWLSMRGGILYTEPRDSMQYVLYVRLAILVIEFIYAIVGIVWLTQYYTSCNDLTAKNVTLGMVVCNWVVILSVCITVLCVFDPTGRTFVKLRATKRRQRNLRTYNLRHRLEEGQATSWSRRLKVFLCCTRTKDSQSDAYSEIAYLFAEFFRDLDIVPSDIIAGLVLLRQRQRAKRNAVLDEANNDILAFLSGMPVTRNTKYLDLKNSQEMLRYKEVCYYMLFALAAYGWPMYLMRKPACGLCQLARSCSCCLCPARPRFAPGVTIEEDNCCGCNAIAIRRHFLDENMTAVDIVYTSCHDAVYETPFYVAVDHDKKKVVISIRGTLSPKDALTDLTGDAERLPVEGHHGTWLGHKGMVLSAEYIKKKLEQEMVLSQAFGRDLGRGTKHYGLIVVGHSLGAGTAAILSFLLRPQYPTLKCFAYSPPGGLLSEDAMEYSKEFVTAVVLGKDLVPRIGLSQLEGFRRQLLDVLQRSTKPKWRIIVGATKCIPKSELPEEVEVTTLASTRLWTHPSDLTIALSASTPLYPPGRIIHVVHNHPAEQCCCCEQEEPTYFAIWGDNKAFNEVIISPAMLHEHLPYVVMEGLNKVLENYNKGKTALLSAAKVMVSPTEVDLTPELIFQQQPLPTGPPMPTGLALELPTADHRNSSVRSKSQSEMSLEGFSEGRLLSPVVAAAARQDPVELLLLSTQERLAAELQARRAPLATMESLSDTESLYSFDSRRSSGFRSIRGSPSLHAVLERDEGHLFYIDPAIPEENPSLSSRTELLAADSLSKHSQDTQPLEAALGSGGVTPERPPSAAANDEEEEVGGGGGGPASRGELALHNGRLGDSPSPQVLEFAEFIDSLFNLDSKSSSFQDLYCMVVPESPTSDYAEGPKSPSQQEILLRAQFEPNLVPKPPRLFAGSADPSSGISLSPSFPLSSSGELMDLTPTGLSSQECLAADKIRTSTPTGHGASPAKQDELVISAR

[2] = molecular target: T1, Diacylglycerol lipase-alpha; assay: Inhibition of full length recombinant human DAGLalpha expressed in HEK293T cell membranes using PNP butyrate as substrate by colorimetric assay; parameters: species or system HEK-293T
In short: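 Membranes from HEK293T cells transiently transfected with human DAGLα (PEI transfection, harvested at 72 h), used at 0.05 µg/µL final protein in 50 mM HEPES pH 7.2. Activity was read colorimetrically from para-nitrophenylbutyrate hydrolysis. n = 4, mean ± SEM.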

[3] = molecular target: T2, Diacylglycerol lipase-alpha (Homo sapiens) (UniProt Q9Y4D2); assay: Inhibition of DH379 probe binding to full length recombinant human DAGLalpha expressed in HEK293T cell membranes at 0.1 to 10000 nM after 30 mins by gel-based competitive activity based protein profiling assay; conditions: HEK-293T
T2 sequence (whole entry): T1 sequence (Q9Y4D2 whole entry)
In short: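 Membranes from HEK293T cells transiently transfected with human DAGLα were preincubated with inhibitor, then labelled with DAGL-tailored probe DH379 (1 μM, 30 min). Readout was fluorescent SDS gel. Band intensity was normalized to vehicle (100%) and fitted with a variable-slope dose-response curve. n = 3.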

[4] = molecular target: T3, Diacylglycerol lipase-beta (Homo sapiens) (UniProt Q8NCG7); assay: Inhibition of DH379 probe binding to full length recombinant human DAGLbeta expressed in HEK293T cell membranes at 0.1 to 10000 nM after 30 mins by gel-based competitive activity based protein profiling assay; conditions: HEK-293T
T3 sequence (whole entry): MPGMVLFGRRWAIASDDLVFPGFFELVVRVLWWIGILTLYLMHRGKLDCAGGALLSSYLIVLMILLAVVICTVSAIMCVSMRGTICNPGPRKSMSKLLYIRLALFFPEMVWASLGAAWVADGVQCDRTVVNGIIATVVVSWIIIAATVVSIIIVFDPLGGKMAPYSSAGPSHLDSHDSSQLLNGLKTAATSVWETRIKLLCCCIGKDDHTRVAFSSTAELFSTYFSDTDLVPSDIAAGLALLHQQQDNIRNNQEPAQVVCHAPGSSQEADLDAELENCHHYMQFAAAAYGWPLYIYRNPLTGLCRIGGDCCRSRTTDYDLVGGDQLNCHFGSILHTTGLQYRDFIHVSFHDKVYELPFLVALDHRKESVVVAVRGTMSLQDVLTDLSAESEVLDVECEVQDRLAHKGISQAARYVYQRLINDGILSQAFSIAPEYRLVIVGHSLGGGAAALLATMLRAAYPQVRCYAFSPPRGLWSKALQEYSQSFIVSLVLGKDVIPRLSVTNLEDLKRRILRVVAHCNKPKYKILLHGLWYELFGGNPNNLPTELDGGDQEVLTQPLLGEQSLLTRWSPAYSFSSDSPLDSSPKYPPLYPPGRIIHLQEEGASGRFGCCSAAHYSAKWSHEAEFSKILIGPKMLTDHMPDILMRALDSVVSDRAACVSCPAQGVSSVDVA
In short: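 HEK293T cells transiently transfected with full-length human DAGLβ cDNA (PEI:DNA 3:1), harvested at 72h; membrane fraction diluted to 1 mg/mL protein. Inhibitor-treated membranes were labelled with DAGL-tailored probe DH379 (1 μM, 30 min), then run on fluorescent SDS-PAGE. Band intensity was normalised to vehicle (100%), and IC50 was fitted to log(inhibitor) vs normalised response with variable slope; n = 3.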

[5] = molecular target: T4, Monoacylglycerol lipase ABHD6 (Homo sapiens, UniProt Q9BV23); assay: Inhibition of human ABHD6 using 2-AG as natural substrate by fluorescence based assay
T4 sequence (Q9BV23 whole entry): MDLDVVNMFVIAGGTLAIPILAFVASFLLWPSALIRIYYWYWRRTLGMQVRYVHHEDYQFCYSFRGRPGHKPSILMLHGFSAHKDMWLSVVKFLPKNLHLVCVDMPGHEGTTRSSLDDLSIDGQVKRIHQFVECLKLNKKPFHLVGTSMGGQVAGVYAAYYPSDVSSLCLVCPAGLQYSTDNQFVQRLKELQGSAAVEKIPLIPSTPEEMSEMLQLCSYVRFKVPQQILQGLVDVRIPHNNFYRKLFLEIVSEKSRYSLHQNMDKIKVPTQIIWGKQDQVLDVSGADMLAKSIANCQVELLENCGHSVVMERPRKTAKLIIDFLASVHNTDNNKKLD
In short: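 Coupled fluorescence assay: 2-AG hydrolysis detected via glycerol kinase, glycerol-3-phosphate oxidase and HRP (0.2 U/mL each), 0.125 mM ATP and 10 µM Amplifu Red. Conditions: 25 µM 2-AG, 0.5% acetonitrile, 5% DMSO, ABHD6 membrane protein 40 µg/mL final. n = 4.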

[6] = molecular target: T1, Diacylglycerol lipase-alpha; assay: Inhibition of recombinant human DAGLalpha expressed in HEK293T cell membranes overexpressing MAGL using natural substrate 1-stearoyl-2-arachidonoly-sn-glycerol by fluorescence based assay; parameters: species or system HEK-293T
In short: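 Real-time coupled fluorescence readout of glycerol release from hDAGLα-transfected HEK293T membranes (50 µg/mL final protein) with 100 µM SAG substrate. Added: 5 µg/mL MAGL-overexpressing membranes, 0.0075% (w/v) Triton X-100, 0.2 U/mL each glycerol kinase, glycerol-3-phosphate oxidase and HRP, 0.125 mM ATP, 10 µM Amplifu Red, 5% DMSO. n = 4.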

[7] = molecular target: T5, Diacylglycerol lipase-alpha (Mus musculus) (UniProt Q6WQJ1); assay: (§1) Inhibition of MB064 probe binding to DAGLalpha in mouse brain membrane proteome preincubated for 30 mins followed by MB064 probe addition measured after 20 mins by gel-based competitive activity based protein profiling assay; format: cell membranes
T5 sequence (whole entry): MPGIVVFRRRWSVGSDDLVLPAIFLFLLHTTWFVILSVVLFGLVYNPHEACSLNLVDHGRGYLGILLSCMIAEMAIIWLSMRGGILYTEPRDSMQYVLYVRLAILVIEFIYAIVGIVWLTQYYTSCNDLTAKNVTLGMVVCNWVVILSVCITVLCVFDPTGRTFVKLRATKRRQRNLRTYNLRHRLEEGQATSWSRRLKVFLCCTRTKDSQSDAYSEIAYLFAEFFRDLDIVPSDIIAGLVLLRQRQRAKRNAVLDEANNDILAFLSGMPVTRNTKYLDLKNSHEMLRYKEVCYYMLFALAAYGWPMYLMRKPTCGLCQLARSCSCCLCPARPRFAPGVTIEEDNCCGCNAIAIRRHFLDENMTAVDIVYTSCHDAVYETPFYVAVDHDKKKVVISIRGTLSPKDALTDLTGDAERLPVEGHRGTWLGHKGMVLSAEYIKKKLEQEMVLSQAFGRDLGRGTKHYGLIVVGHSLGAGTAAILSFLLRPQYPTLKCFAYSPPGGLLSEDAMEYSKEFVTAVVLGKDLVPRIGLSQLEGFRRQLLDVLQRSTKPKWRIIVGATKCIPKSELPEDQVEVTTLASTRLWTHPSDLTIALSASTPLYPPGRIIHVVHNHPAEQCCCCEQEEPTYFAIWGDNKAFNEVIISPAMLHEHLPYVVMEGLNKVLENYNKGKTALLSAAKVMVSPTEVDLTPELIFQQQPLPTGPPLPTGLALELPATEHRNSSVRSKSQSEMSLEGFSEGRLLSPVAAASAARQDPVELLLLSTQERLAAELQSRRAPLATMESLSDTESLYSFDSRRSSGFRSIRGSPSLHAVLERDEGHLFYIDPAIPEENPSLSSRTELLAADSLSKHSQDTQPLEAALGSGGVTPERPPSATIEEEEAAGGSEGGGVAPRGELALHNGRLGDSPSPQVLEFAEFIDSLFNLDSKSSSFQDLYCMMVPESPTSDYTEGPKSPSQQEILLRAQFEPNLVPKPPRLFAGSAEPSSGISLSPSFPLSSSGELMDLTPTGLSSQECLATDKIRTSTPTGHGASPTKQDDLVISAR
In short: (§2)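 Mouse brain membrane proteome (2 mg/mL) preincubated with inhibitor or DMSO vehicle for 30 min at r.t., then labelled with MB064 at 250 nM final for 20 min at r.t. and quenched in Laemmli buffer. Fluorescent bands were quantified against vehicle set to 100%, and IC50 was taken from a variable-slope log(inhibitor) vs normalized response fit. n = 3.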

[8] = molecular target: T6, Diacylglycerol lipase-alpha (Mus musculus, UniProt Q6WQJ1); assay: as §1; format: cell membranes; in short: as §2
T6 sequence (Q6WQJ1 whole entry): T5 sequence (whole entry)

[9] = molecular target: T7, Monoacylglycerol lipase ABHD6 (Mus musculus, UniProt Q8R2Y0); assay: Inhibition of MB064 probe binding to ABHD6 in mouse brain membrane proteome preincubated for 30 mins followed by MB064 probe addition measured after 20 mins by gel-based competitive activity based protein profiling assay; format: cell membranes; in short: as §2
T7 sequence (Q8R2Y0 whole entry): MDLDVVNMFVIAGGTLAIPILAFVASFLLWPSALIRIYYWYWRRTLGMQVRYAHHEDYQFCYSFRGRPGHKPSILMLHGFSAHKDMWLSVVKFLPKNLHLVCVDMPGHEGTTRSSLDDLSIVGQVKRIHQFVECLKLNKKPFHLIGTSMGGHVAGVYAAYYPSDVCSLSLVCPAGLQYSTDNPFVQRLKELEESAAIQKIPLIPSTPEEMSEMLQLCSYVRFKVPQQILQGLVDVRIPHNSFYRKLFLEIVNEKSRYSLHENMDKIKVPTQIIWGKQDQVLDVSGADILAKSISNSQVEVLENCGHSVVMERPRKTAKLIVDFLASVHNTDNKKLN

Mus musculus [10] = species: Mus musculus; assay: Selectivity ratio of IC50 for ABHD6 in mouse brain membrane proteome to IC50 for DAGLalpha in mouse brain membrane proteome; format: cell membranes
In short: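 Ratio of DAGLα and ABHD6 […] values, both from competitive gel ABPP in mouse brain membrane proteome. Inhibitor was preincubated 30 min at r.t., then MB064 (250 nM final) was added for 20 min. Band intensities were normalized to vehicle and fitted with a variable-slope curve. n = 3.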

Mus musculus [11] = assay: Inhibition of fasting-induced refeeding in 18 hrs fasted C57Bl/6J mouse at 50 mg/kg, ip administered as single dose 30 mins prior to refeeding measured up to 4 hrs; format: functional, organism-based
Mus musculus [12] = assay: Reduction in carbohydrate oxidation in 18 hrs fasted C57Bl/6J mouse model of fasting-induced refeeding at 50 mg/kg, ip administered as single dose 30 mins prior to refeeding measured after 20 mins; format: functional, organism-based
Mus musculus [13] = assay: Increase in fat oxidation in 18 hrs fasted C57Bl/6J mouse model of fasting-induced refeeding at 50 mg/kg, ip administered as single dose 30 mins prior to refeeding measured after 20 mins; format: functional, organism-based
Mus musculus [14] = assay: Toxicity in 18 hrs fasted C57Bl/6J mouse model of fasting-induced refeeding assessed as effect on locomotor activity at 50 mg/kg, ip administered as single dose 30 mins prior to refeeding measured after 24 hrs; format: organism-based; conditions: in vivo
Mus musculus [15] = assay: Ex vivo inhibition of FP-TAMRA probe binding to carboxylesterase in mouse liver at 3 to 50 mg/kg, ip after 4 hrs by gel-based competitive activity based protein profiling assay; format: functional, organism-based

Compound: O=C(N1CCCCC1Cc1ccccc1)n1cc(-c2ccc(-c3ccccc3)cc2)nn1 (racemic)
- pIC50 [1]: 5.64
- pIC50 [2]: 8.20 to 8.90
- inhibition [3]: Active
- inhibition [4]: Active
- pIC50 [5]: 7.40
- pIC50 [6]: 6.90

Compound: C#CCO[C@@H]1CC[C@H](Cc2ccccc2)N(C(=O)n2ncc(C(O)(c3ccc(F)cc3)c3ccc(F)cc3)n2)C1
- pIC50 [5]: 8.60
- inhibition [7]: Dose-dependent effect
- pIC50 [8]: 9.20
- pIC50 [9]: 7.10
- Ratio IC50 (Mus musculus [10]): 126
- inhibition (Mus musculus [11]): Active
- Activity (Mus musculus [12]): Active
- Activity (Mus musculus [13]): Active
- Activity (Mus musculus [14]): Non-Toxic
- inhibition (Mus musculus [15]): Active
